# Compounds with a hit are over-represented: about 1.5% of the library has one in this group of screens.
# Cneo AK release = causes C. neoformans cell lysis; lysis activity, % at 15 µM; adenylate kinase release luminescence, 4 h; normalised: neutral wells 0, clomiphene wells 100; 360,000 compounds, 0.2% hits;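 active = mean lysis activity across replicates of at least 80%, whatever share of replicates individually reach that level; inactive = mean lysis activity below 80%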
#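 Signal: Adenylate kinase release luminescence | Assay system: Log-phase Cryptococcus neoformans yeast cells | Input: Cells at 5 × 10^6 per mL | Buffer or medium: Fresh YPD growth medium | Compound: Single dose | Schedule: Static 4 h at 37 °C with compound, 1 h detection | Controls: Clomiphene | Read-out: Luminescence rise reflecting yeast cell lysis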
# C2C12 statin = suppression of simvastatin myotoxicity. C2C12 myotubes + simvastatin, ATP luminescence, 48 h; scaled: DMSO 0, geranylgeraniol control 100. rescue of ATP level, % at 7.49 µM. 330,000 compounds, 0.78% hits. AID 602340;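 active = mean ATP rescue above about 67%, or every replicate alone reaching that limit, limit read from the data, passing the limit was not always enough; inconclusive = no clear call, values can overlap the other calls; inactive = mean under the limit and some replicate under it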;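 also: myotubes were challenged with 10 µM simvastatin during compound exposure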
# SUMO Mot1 rescue = inhibitors of SUMOylation pathway: yeast Mot1-301 growth rescue; S. cerevisiae Mot1-301 growth rescue, ATP luminescence, 38.5C; percent above DMSO median, 100 means doubled; growth rescue, % at 18.8 µM; 320,000 compounds, 1% hits; AID 2716;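 active = every valid replicate shows activation above 250% relative to neutral control wells; inactive = the rest, any valid replicate at or below 250%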;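 also: OY570 slx delta 5 strain wells were the positive control but not used for scaling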
# * hit, by the source's call; ? = inconclusive; . = no result shown.
SMILES,Cneo AK release,C2C12 statin,SUMO Mot1 rescue
Cc1ccc(-c2cnc3c(c2)C(=O)N([C@H](C)CO)C[C@@H](C)[C@@H](CN(C)C)O3)cc1,-6.0,6.4,.
C[C@H]1CN([C@@H](C)CO)C(=O)Cc2cc(NC(=O)C3CC3)ccc2O[C@@H]1CN(C)Cc1ccc(Cl)c(Cl)c1,-0.7,11.8,.
Cc1ccccc1NC(=O)c1ccc2c(c1)C(=O)N(CC(C)C)C2=O,1.2,-8.9,-8.9
O=C(c1ccncc1)N1CCN(C2CCC(c3ccccc3)CC2)CC1 (centres undefined),-1.9,.,305.2*
COCCNC(=O)C[C@H]1CC[C@H]2[C@@H](COC[C@H](O)CN2C(=O)Nc2ccccc2OC)O1,-0.9,-17.8,.
COc1cc(Br)c(-c2sc(Nc3ccccc3)n[n+]2-c2ccc(F)cc2)cc1OC,-0.6,134.9*,-11.6
CCCNc1nc2c(c(=O)[nH]c(=O)n2C)n1CCOc1ccccc1,3.4,4.1,264.7
C[C@H](CO)N1C[C@H](C)[C@@H](CN(C)Cc2ccc(Oc3ccccc3)cc2)Oc2ccc(NC(=O)CCC(F)(F)F)cc2CC1=O,0.1,93.2*,.
COc1cc(OC)cc(-c2nnc(SCC(=O)N3CCCC3)o2)c1,1.9,12.5,-3.3
O=C(O)c1ccc2c(c1)C(=O)N(c1ccccc1-c1ccccc1)C2=O,-1.1,-7.7,1.4
COc1cc(C=C2NC(=O)NC2=O)ccc1O,7.6,-0.9,.
CN(C)/N=C/c1ccc(/C=N/NC(N)=S)o1,.,.,422.2*
S=C(NCc1ccc(Cl)cc1)Nc1ccccc1,24.1,128.7*,17.4
Cc1ccc(S(=O)(=O)Nc2cccc3c2O[C@@H](CN(C)S(=O)(=O)c2ccc(F)cc2)[C@@H](C)CN([C@@H](C)CO)C3=O)cc1,-6.0,-22.0,.
COc1cc(CN(C)CCc2ccccc2)ccc1OCc1ccccc1,-1.2,-19.1,57.4
C[C@H]1CN([C@@H](C)CO)C(=O)c2cc(NC(=O)Cc3cn(C)c4ccccc34)ccc2O[C@@H]1CN(C)Cc1ccc(C(F)(F)F)cc1,-4.8,83.0*,.
COc1cc(/C=C/C(=O)OCC(=O)Nc2cc(S(=O)(=O)N3CCOCC3)ccc2Cl)cc(OC)c1OC,3.3,108.6*,-17.5
CCCCCc1c(O)nc(SCC(=O)NCC2CCCO2)[nH]c1=O (centres undefined),-1.3,-4.5,-8.0
CCCNC(=O)[C@H]1[C@H](CO)[C@H]2Cn3c(cccc3=O)[C@@H]1N2C(=O)Nc1cc(F)ccc1F,87.8*,7.7,.
CCC(=O)N1[C@@H]2c3cccc(=O)n3C[C@H]1[C@H](CO)[C@H]2C(=O)NCc1ccc(F)cc1,1.6,-4.9,.
CCNc1nc(NCc2ccccc2)nc(SCC(N)=O)n1,1.1,13.2,-12.0
COc1cc(OC)c(-c2sc(Nc3ccccc3)n[n+]2-c2ccc(F)cc2)cc1OC,0.0,-8.6,2.5
O=C1C2C3C=CC(CO)(O3)C2C(=O)N1c1ccc(-c2ccccc2)cc1 (centres undefined),.,.,324.4*
C[C@H](CO)N1C[C@H](C)[C@@H](CN(C)Cc2ccc(Cl)c(Cl)c2)Oc2ccc(NC(=O)C3CC3)cc2CC1=O,0.6,85.0*,.
C[C@H](CO)N1C[C@H](C)[C@H](CN(C)C(=O)C2CCCCC2)Oc2ncc(C#CC(C)(C)O)cc2C1=O,.,-1.9,.
SMILES,Cneo AK release,C2C12 statin,SUMO Mot1 rescue
Cc1cc(=O)[nH]c(SCC(=O)Nc2c(C)n(C)n(-c3ccccc3)c2=O)n1,-0.3,-15.9,-9.5
O=C(NCC[C@H]1CC[C@H](NC(=O)C2CCOCC2)[C@@H](CO)O1)Nc1ccc(Cl)cc1,0.6,2.5,.
O=C(C[C@@H]1C=C[C@@H](NC(=O)c2cccnc2)[C@H](CO)O1)NCc1ccc(Cl)c(Cl)c1,-3.7,11.1,.
CCCCNc1oc(-c2cccs2)nc1S(=O)(=O)c1ccccc1,-1.6,131.2*,-3.6
Cc1ccc(NC(=O)CN2c3cccc4cccc(c34)S2(=O)=O)cc1,0.1,-3.9,-0.6
C[C@@H]1CN([C@@H](C)CO)C(=O)Cc2cc(NC(=O)CCN3CCOCC3)ccc2O[C@@H]1CN(C)S(=O)(=O)c1ccc(F)cc1,-2.1,-6.4,.
O=C(NC1CCCCC1)c1ccc([N+](=O)[O-])o1,2.8,69.4*,107.7
CNC(=O)C[C@@H]1CC[C@H]2[C@@H](COc3ccc(NC(=O)c4ccc(C(F)(F)F)cc4)cc3C(=O)N2C)O1,-3.2,-7.2,.
COc1cc(OC)c(C(=O)O/N=C(\N)c2ccccn2)cc1OC,8.6,-6.5,326.8*
Cc1ccc(Sc2c([N+](=O)[O-])c(=O)n(C)c3ccccc23)cc1,-1.2,89.8*,19.4
O=S(=O)(NC1CC2CCC1C2)c1ccc(Br)cc1 (centres undefined),-0.9,7.4,175.7
O=S(=O)(NCc1ccccn1)c1ccccc1,0.0,1.9,-11.6
COc1ccc(Cl)cc1N(C(=O)c1ccco1)C(C(=O)NC1CCCC1)c1cccnc1 (centres undefined),3.7,3.4,11.0
COc1ccc(C(=O)CCc2nc3ccccc3s2)cc1,-1.0,.,355.1*
CCC(=O)N(C)C[C@@H]1Oc2cc(-c3ccc(C)cc3)ccc2S(=O)(=O)N([C@H](C)CO)C[C@@H]1C,-6.1,57.3,.
C/C(=N\Nc1ccc(F)cc1F)c1ccc(N2CCOCC2)cc1,.,.,279.3*
COC(=O)c1cc(COC(=O)c2ccc(OC)c(S(=O)(=O)N3CCCC3)c2)oc1C,-1.0,89.7*,.
COc1ccc2c(C(=O)CN3CCC(C)CC3)c[nH]c2c1,2.9,-3.1,-12.1
Cn1c(SCC(=O)Nc2cccc(C(=O)O)c2)nnc1-c1cc2cc(Br)ccc2o1,-1.4,9.9,-6.4
c1coc(-c2nc3ccccc3s2)c1,-2.3,119.5*,.
O=C(c1ccc(Cl)s1)N1CCCC(N2CCN(c3ccc(F)cc3)CC2)C1 (centres undefined),-0.4,9.8,139.7
C[C@@H]1CN([C@@H](C)CO)C(=O)c2cc(NS(=O)(=O)c3ccc(Cl)cc3)ccc2O[C@H]1CN(C)CC1CC1,-2.1,-24.8,.
Cn1c(=O)c2c(nc(N3CCCCCC3)n2Cc2cccc3ccccc23)n(C)c1=O,0.4,64.2,12.7
CC(=O)Nc1ccc2nc(SCC(=O)N3CCOCC3)sc2c1,.,.,-1.1
COc1cc2c(cc1NC(=O)c1ccncc1)oc1ccccc12,.,.,289.8
SMILES,Cneo AK release,C2C12 statin,SUMO Mot1 rescue
COc1cccc(C(=O)N2C[C@@H]3[C@H](c4ccccc42)[C@@H](CO)N3C(=O)c2ccccc2)c1,-1.2,-17.8,.
CC(C)NC(=O)Nc1ccc2c(c1)C(=O)N([C@H](C)CO)C[C@@H](C)[C@@H](CN(C)CC1CCCCC1)OCCCC[C@H](C)O2,11.8,.,.
CCn1c(SCC(=O)N2CCCc3ccccc32)nc2c(c1=O)SC(C)C2 (centres undefined),0.6,-3.9,-2.4
COc1ccc2[nH]cc(C(=O)CNc3nc(C)cs3)c2c1,1.5,125.0*,-4.1
Fc1ccccc1C1CCN(Cc2nc(CC3CC3)no2)C1 (centres undefined),.,.,-15.4
CCOc1ccc(-c2nc(CSCC(=O)NCc3ccco3)c(C)o2)cc1,-1.7,110.9*,4.4
CC(C)CC#Cc1cnc2c(c1)C(=O)N([C@H](C)CO)C[C@H](C)[C@@H](CN(C)C(=O)Cc1ccccc1)O2,1.1,77.3*,.
CC(=O)N(C)C[C@@H]1[C@@H](c2ccc(C3=CCCCC3)cc2)[C@@H](CO)N1CC1CC1,-1.0,-13.7,.
C[C@H](CO)N1C[C@H](C)[C@@H](CN(C)C(=O)Nc2ccc(C(F)(F)F)cc2)Oc2ccc(NC(=O)Nc3ccc(F)cc3)cc2CC1=O,2.9,-1.0,.
COc1ccccc1C#Cc1ccc([C@@H]2[C@H]3CN(CCC(F)(F)F)CCCCN3[C@H]2CO)cc1,81.5*,5.7,.
CC(C)C(=O)OCC(=O)NCc1ccccc1Cl,.,.,4.9
O=C(C[C@@H]1C[C@@H]2c3cc(NC(=O)Nc4ccc(C(F)(F)F)cc4)ccc3O[C@@H]2[C@@H](CO)O1)NCc1cc(F)ccc1F,30.8,0.2,.
O=C(Cc1ccccc1)N1C[C@H]2[C@@H](c3ccccc31)[C@H](CO)N2C(=O)Nc1ccc(F)cc1,-12.1,2.3,.
Cc1ccc(S(=O)(=O)Nc2ccc3c(c2)C(=O)N([C@H](C)CO)C[C@@H](C)[C@@H](CN(C)C(=O)C2CCCCC2)OCCCC[C@H](C)O3)cc1,-3.4,.,.

# Screening data from PubChem BioAssay.
